The target in experiment [1] is T1, Serine-threonine protein phosphatase 2A regulatory subunit (Gallus gallus, UniProt Q8AWE3).
T1 sequence (Q8AWE3 whole entry): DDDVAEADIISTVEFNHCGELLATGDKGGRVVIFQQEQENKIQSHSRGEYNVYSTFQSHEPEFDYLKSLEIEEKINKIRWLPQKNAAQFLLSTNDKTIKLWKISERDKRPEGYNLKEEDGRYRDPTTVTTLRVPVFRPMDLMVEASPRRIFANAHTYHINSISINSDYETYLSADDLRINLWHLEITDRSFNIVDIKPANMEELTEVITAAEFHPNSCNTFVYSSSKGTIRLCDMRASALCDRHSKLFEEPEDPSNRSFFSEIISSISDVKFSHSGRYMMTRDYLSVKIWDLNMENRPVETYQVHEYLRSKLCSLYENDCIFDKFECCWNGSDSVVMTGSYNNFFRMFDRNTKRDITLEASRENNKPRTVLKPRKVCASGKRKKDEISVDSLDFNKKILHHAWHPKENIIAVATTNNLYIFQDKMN
Nature of the experiment: Observed inhibition activity against protein phosphatase 2A (PP2A).

Experiment [2] has as its target T1, Serine-threonine protein phosphatase 2A regulatory subunit. Nature of the experiment: Inhibition activity against protein phosphatase 2A (PP2A), activity taken from literature.
For experiment [3] the target is unchanged. Briefly: (§1) Observed inhibition activity of the compounds against protein phosphatases 2A (PP2A). In short, it runs like this:
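Commercial PP2A (e.g. 3 mU) in MOPS/2-mercaptoethanol/MgCl2/albumin dilution buffer. Preincubated 10 min with inhibitor at pH 8.0 Tris-HCl. Reaction started with KR-pT-IRR phosphopeptide (0.2 mM stock), 60 min at 22 °C. Released phosphate measured by malachite green at 650 nm after 20 min development; IC50 from inhibition curves.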

Experiment [4] deals with T2, Serine/threonine-protein phosphatase 2A 55 kDa regulatory subunit B alpha isoform (Homo sapiens, UniProt P63151).
T2 sequence (P63151 whole entry): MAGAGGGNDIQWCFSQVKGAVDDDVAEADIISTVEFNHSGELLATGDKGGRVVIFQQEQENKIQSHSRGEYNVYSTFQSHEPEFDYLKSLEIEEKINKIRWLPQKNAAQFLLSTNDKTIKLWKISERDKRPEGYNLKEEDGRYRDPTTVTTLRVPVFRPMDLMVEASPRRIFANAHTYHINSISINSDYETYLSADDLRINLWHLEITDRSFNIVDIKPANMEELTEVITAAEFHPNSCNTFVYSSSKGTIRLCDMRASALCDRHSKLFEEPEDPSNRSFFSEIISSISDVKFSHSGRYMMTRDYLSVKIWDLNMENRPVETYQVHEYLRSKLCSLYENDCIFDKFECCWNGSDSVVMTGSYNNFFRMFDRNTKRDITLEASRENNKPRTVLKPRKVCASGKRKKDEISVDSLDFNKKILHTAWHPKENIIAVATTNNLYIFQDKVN
Described as §1.

Data on six molecules can be found in ChEMBL document CHEMBL1130173, “A model for binding of structurally diverse natural product inhibitors of protein phosphatases PP1 and PP2A” (J Med Chem, 1997).

pIC50: −log10 of the molar value. *1 amine or outer side, *2 acyl side, *3 side chain or, on linkers, in order; H or OH if unused. Where a SMILES comes first, the peptide text is derived from it. Bridges are numbered along the chain shown (N, C = ends). [ ]: non-standard residue; d: D form. Adda = CO[C@@H](Cc1ccccc1)[C@@H](C)/C=C(C)/C=C/[C@H](N[*:1])[C@H](C)C(=O)[*:2]; dAsp(3S-Me) = C[C@H](C(=O)[*:3])[C@@H](N[*:1])C(=O)[*:2]; d(γGlu) = O=C(O)[C@@H](CCC(=O)[*:2])N[*:1]; NMeDha = C=C(NC)C(=O)O

As to `CC=C1C(=O)N[C@@H](C(=O)O)[C@H](C)C(=O)N[C@@H](CCCNC(=N)N)C(=O)N[C@@H](/C=C/C(C)=C/[C@H](C)[C@H](Cc2ccccc2)OC)[C@H](C)C(=O)N[C@@H](C(=O)O)CCC(=O)N1C`, the pIC50 (usually the IC50 on a negative log10 scale, so that one unit is a factor of ten) was 9.70 in experiment [1] and 9.00 in experiment [2]. `COC([C@H](OC(=O)C[C@@H](O)C1=C(C)C(=O)OC1=O)C(C)C)[C@H](O)CC(=O)[C@@H](C)[C@@H](O)CC[C@@H](C)[C@@H]1O[C@]2(CC[C@@H](C)[C@H](CC[C@H](C)C(C)=O)O2)CC[C@@H]1C` (single isomer, unassigned) [TAUTOMYCIN] showed a pIC50 in experiment [3] of 8.00. The same measure, in the same setting: next, `COC[C@@H]([C@H](O)[C@H](O)C(=O)NCC[C@H](C)c1nc(/C=C/C[C@@H]2O[C@]3(C[C@@H](O)[C@@H]2C)O[C@H]([C@H](C[C@H](O)[C@H](C)[C@H](O)[C@H](C)/C=C(C)/C(C)=C/C=C/C(C)=C\C#N)OC)[C@H](OP(=O)(O)O)C3(C)C)co1)N(C)C` [CALYCULIN A]: 8.14; `COC[C@@H]([C@H](O)[C@H](O)C(=O)N[C@H](C)C[C@H](C)c1nc(/C=C/C[C@@H]2O[C@]3(C[C@@H](O)[C@@H]2C)O[C@H]([C@H](C[C@H](O)[C@H](C)[C@H](O)[C@H](C)/C=C(C)/C(C)=C/C=C/C(C)=C\C#N)OC)[C@H](OP(=O)(O)O)C3(C)C)co1)N(C)C` [CALYCULIN]: 8.01. For `C=C1C(=O)N[C@H](C)C(=O)N[C@@H](CC(C)C)C(=O)N[C@@H](C(=O)O)[C@H](C)C(=O)N[C@@H](CCCNC(=N)N)C(=O)N[C@@H](/C=C/C(C)=C/[C@H](C)[C@H](Cc2ccccc2)OC)[C@H](C)C(=O)N[C@@H](C(=O)O)CCC(=O)N1C` [MICROCYSTIN-LR] (R[Adda][d(γGlu)][NMeDha][dA]L[dAsp(3S-Me)]-OH; lactam N-7), in experiment [4], the pIC50 is 10.19. As for `C=C1[C@@H](O)[C@@H]2O[C@]3(CC[C@H](/C=C/[C@@H](C)[C@@H]4CC(C)=C[C@@]5(O[C@H](C[C@@](C)(O)C(=O)O)CC[C@H]5O)O4)O3)CC[C@H]2O[C@@H]1[C@@H](O)C[C@H](C)[C@H]1O[C@@]2(CCCCO2)CC[C@H]1C` [OKADAIC ACID], the values for the pIC50 in experiment [1] and in experiment [2] were 9.35 and 9.00, respectively.
